Values after ≈ are worked out from the molar mass of the structure shown.
Assays:
Staphylococcus aureus [1] = experiment: AUC/MIC ratio of Staphylococcus aureus 33591 infected neutropenic mouse thigh infection model at 74 mg/kg, ip administered every 72 hrs by static effect experiment; format: functional; conditions: route intraperitoneal
Staphylococcus aureus [2] = experiment: AUC/MBC ratio of Staphylococcus aureus 307109 infected neutropenic mouse thigh infection model at 31 mg/kg, ip administered every 72 hrs by static effect experiment; format: functional; conditions: route intraperitoneal
Staphylococcus aureus [3] = experiment: Bactericidal activity against […] Staphylococcus aureus ATCC 29213 infected neutropenic Swiss ICR mouse thigh infection model assessed as drug level causing 1-log reduction of bacterial count at 267 mg/kg, ip dosed every 24 hrs; format: functional; conditions: route intraperitoneal
Streptococcus pneumoniae [4] = experiment: AUC/MIC ratio of Streptococcus pneumoniae 1329 infected neutropenic mouse thigh infection model at 1.18 mg/kg, ip administered every 24 hrs by 1-log killing experiment; format: functional; conditions: route intraperitoneal
Staphylococcus aureus [5] = experiment: AUC/MIC ratio of Staphylococcus aureus 31005 infected neutropenic mouse thigh infection model at 49.3 mg/kg, ip administered every 24 hrs by static effect experiment; format: functional; conditions: route intraperitoneal
[6] = AUC in bacterial pathogen-infected neutropenic Swiss ICR mouse thigh infection model at 20 mg/kg, ip; format: ADME, organism-based; set-up: dose 20 mg/kg, route intraperitoneal; conditions: in vivo
Outline: (§1)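 Thigh-infected neutropenic mice received single intraperitoneal doses (2.5, 5, 10, 20, 40, 80 mg/kg; 0.2 ml/dose). Blood was drawn by retroorbital aspiration from groups of three mice at 0.5, 1, 2, 4, 6, 24, 48, 72 and 96 h. Plasma levels were measured by microbiologic assay with Bacillus subtilis (detection limit 0.10 mg/liter). Noncompartmental analysis was used: half-life by linear least-squares regression, AUC by trapezoidal rule.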

Staphylococcus aureus [7] = experiment: Antibacterial activity against methicillin-resistant Staphylococcus aureus in presence of 95% mouse serum ultrafiltrate; format: functional
Outline: (§2)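 MIC determined in broth, heat-treated (100°C, 30 min) 95% mouse serum, and 95% mouse serum ultrafiltrate, using arithmetic dilutions of 0.02 mg/liter per tube. Protein binding estimated as (MIC in 95% serum − MIC in ultrafiltrate)/MIC in 95% serum.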

Staphylococcus aureus [8] = experiment: AUC/MBC ratio of Staphylococcus aureus 31005 infected neutropenic mouse thigh infection model at 127 mg/kg, ip administered every 72 hrs by 2-log killing experiment; format: functional; conditions: route intraperitoneal
Streptococcus pneumoniae [9] = experiment: AUC/MIC ratio of Streptococcus pneumoniae ATCC 10813 infected neutropenic mouse thigh infection model at 0.82 mg/kg, ip administered every 72 hrs by 2-log killing experiment; format: functional; conditions: route intraperitoneal
Staphylococcus aureus [10] = experiment: Antibacterial activity against Staphylococcus aureus Smith by microdilution method; format: functional
Outline: (§3)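 MICs in duplicate on at least two occasions by standard CLSI broth microdilution; S. aureus grown and quantified in Mueller-Hinton broth/agar.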

Streptococcus pneumoniae [11] = experiment: AUC/MIC ratio of Streptococcus pneumoniae 1293 infected neutropenic mouse thigh infection model at 0.44 mg/kg, ip administered every 24 hrs by static effect experiment; format: functional; conditions: route intraperitoneal
Streptococcus pneumoniae [12] = experiment: AUC/MIC ratio of Streptococcus pneumoniae ATCC 10813 infected neutropenic mouse thigh infection model at 1.34 mg/kg, ip administered every 24 hrs by static effect experiment; format: functional; conditions: route intraperitoneal
[13] = Cmax in bacterial pathogen-infected neutropenic Swiss ICR mouse thigh infection model at 40 mg/kg, ip; format: ADME, organism-based; set-up: dose 40 mg/kg, route intraperitoneal; conditions: in vivo; outline: as §1
Staphylococcus aureus [14] = experiment: Antibacterial activity against Staphylococcus aureus 33591 by microdilution method; format: functional; outline: as §3
Streptococcus pneumoniae [15] = experiment: Bactericidal activity against penicillin-susceptible Streptococcus pneumoniae ATCC 10813 infected neutropenic Swiss ICR mouse thigh infection model assessed as drug level causing 1-log reduction of bacterial count at 1.34 mg/kg, ip dosed every 24 hrs; format: functional; conditions: route intraperitoneal
Staphylococcus aureus [16] = experiment: AUC/MBC ratio of Staphylococcus aureus 33591 infected neutropenic mouse thigh infection model at 33.5 mg/kg, ip administered every 24 hrs by 2-log killing experiment; format: functional; conditions: route intraperitoneal
Staphylococcus aureus [17] = experiment: AUC/MIC ratio of Staphylococcus aureus 33591 infected neutropenic mouse thigh infection model at 22.3 mg/kg, ip administered every 24 hrs by static effect experiment; format: functional; conditions: route intraperitoneal
Streptococcus pneumoniae [18] = experiment: AUC/MIC ratio of Streptococcus pneumoniae 1293 infected neutropenic mouse thigh infection model at 0.55 mg/kg, ip administered every 24 hrs by 1-log killing experiment; format: functional; conditions: route intraperitoneal
Staphylococcus aureus [19] = experiment: AUC/MIC ratio of methicillin-resistant Staphylococcus aureus infected neutropenic mouse thigh infection model at 43 mg/kg, ip administered every 72 hrs by static effect experiment; format: functional; conditions: route intraperitoneal
Staphylococcus aureus [20] = experiment: Antibacterial activity against Staphylococcus aureus ATCC 25923 in presence of 95% mouse serum; format: functional; outline: as §2
Streptococcus pneumoniae [21] = experiment: AUC/MIC ratio of Streptococcus pneumoniae ATCC 10813 infected neutropenic mouse thigh infection model at 1.54 mg/kg, ip administered every 24 hrs by 1-log killing experiment; format: functional; conditions: route intraperitoneal
Streptococcus pneumoniae [22] = experiment: AUC/MIC ratio of Streptococcus pneumoniae 1396 infected neutropenic mouse thigh infection model at 0.69 mg/kg, ip administered every 72 hrs by 2-log killing experiment; conditions: route intraperitoneal
Staphylococcus aureus [23] = experiment: AUC/MIC ratio of methicillin-resistant Staphylococcus aureus infected neutropenic mouse thigh infection model at 85 mg/kg, ip administered every 72 hrs by 2-log killing experiment; format: functional; conditions: route intraperitoneal

## CN[C@H]1C(=O)N[C@@H]2Cc3ccc(cc3)Oc3cc4cc(c3O[C@@H]3O[C@H](C(=O)O)[C@@H](O)[C@H](O)[C@H]3NC(=O)CCCCCCCCC(C)C)Oc3ccc(cc3Cl)[C@@H](O)[C@@H]3NC(=O)[C@H](NC(=O)[C@@H]4NC(=O)[C@@H](NC2=O)c2cc(cc(O)c2Cl)Oc2cc1ccc2O)c1ccc(O)c(c1)-c1c(O[C@H]2O[C@H](CO)[C@@H](O)[C@H](O)[C@@H]2O)cc(O)cc1[C@@H](C(=O)NCCCN(C)C)NC3=O [DALBAVANCIN]
Staphylococcus aureus [1]
  RatioAUC/MIC: 123
Staphylococcus aureus [2]
  Ratio: 11.3
Staphylococcus aureus [3]
  ED 1-log kill: 267 mg/kg/day
Streptococcus pneumoniae [4]
  RatioAUC/MIC: 23.5
Staphylococcus aureus [5]
  RatioAUC/MIC: 483
[6]
  AUC: 2260 µg·h/mL
Staphylococcus aureus [7]
  MIC: 0.5 µg/mL
Staphylococcus aureus [8]
  Ratio: 217
Streptococcus pneumoniae [9]
  RatioAUC/MIC: 1.6
Staphylococcus aureus [10]
  MBC: 0.25 µg/mL (≈ 0.138 µM)
  MIC: 0.06 µg/mL (≈ 0.033 µM)
Streptococcus pneumoniae [11]
  RatioAUC/MIC: 17.4
Streptococcus pneumoniae [12]
  RatioAUC/MIC: 7.5
[13]
  Cmax: 663 µg/mL
Staphylococcus aureus [14]
  MBC: 0.25 µg/mL (≈ 0.138 µM)
  MIC: 0.12 µg/mL (≈ 0.0661 µM)
Streptococcus pneumoniae [15]
  Activity: 1.54
Staphylococcus aureus [16]
  Ratio: 74.3
Staphylococcus aureus [17]
  RatioAUC/MIC: 96.2
Streptococcus pneumoniae [18]
  RatioAUC/MIC: 21.7
Staphylococcus aureus [19]
  RatioAUC/MIC: 147
Staphylococcus aureus [20]
  MIC: 32 µg/mL
Streptococcus pneumoniae [21]
  RatioAUC/MIC: 8.7
Streptococcus pneumoniae [22]
  RatioAUC/MIC: 4.8
Staphylococcus aureus [23]
  RatioAUC/MIC: 292

Reference: ChEMBL document CHEMBL1145462, “In vivo pharmacodynamic activity of the glycopeptide dalbavancin” (Antimicrob Agents Chemother, 2007)
